{"source": "ChEMBL document CHEMBL1125123", "about": "“Antimalarial activity of new water-soluble dihydroartemisinin derivatives. 3. Aromatic amine analogues” (J Med Chem, 1990)", "key": {"Plasmodium falciparum [1]": {"system": "Plasmodium falciparum", "experiment": "Antimalarial activity against Plasmodium falciparum W-2 Indochina in human malaria", "assay_type": "functional, organism-based", "in_short": "(§1)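 Compounds dissolved in DMSO and 70% ethanol, then diluted in RPMI 1640 with 10% human plasma and tested over 1.56–100 × 10⁻⁹ M. Parasites at 0.5% parasitemia and 1% hematocrit were exposed to compound for 24 h before ³H-hypoxanthine was added. Uptake was read by scintillation counting, and IC50 was derived by nonlinear regression of concentration-response data.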"}, "Plasmodium falciparum [2]": {"system": "Plasmodium falciparum", "experiment": "Antimalarial activity against Plasmodium falciparum D6 Africa in human malaria", "assay_type": "functional, organism-based", "in_short": "as §1"}}, "data": [{"smiles": "C[C@@H]1CC[C@H]2[C@](C)(Br)[C@@H](Nc3nccs3)O[C@@H]3O[C@@]4(C)CC[C@@H]1[C@]32OO4", "values": [{"measurement": "IC50", "setting": "Plasmodium falciparum [1]", "value": 0.21, "unit": "ng/mL"}, {"measurement": "IC50", "setting": "Plasmodium falciparum [2]", "value": 0.91, "unit": "ng/mL"}]}, {"smiles": "C[C@@H]1CC[C@H]2[C@](C)(Br)[C@@H](Nc3ccccn3)O[C@@H]3O[C@@]4(C)CC[C@@H]1[C@]32OO4", "values": [{"measurement": "IC50", "setting": "Plasmodium falciparum [1]", "value": 1.19, "unit": "ng/mL"}, {"measurement": "IC50", "setting": "Plasmodium falciparum [2]", "value": 7.72, "unit": "ng/mL"}]}, {"smiles": "C[C@@H]1CC[C@H]2[C@](C)(Br)[C@@H](Nc3cccc(F)c3)O[C@@H]3O[C@@]4(C)CC[C@@H]1[C@]32OO4", "values": [{"measurement": "IC50", "setting": "Plasmodium falciparum [1]", "value": "< 0.16", "unit": "ng/mL"}, {"measurement": "IC50", "setting": "Plasmodium falciparum [2]", "value": 0.16, "unit": "ng/mL"}]}, {"smiles": "C[C@@H]1CC[C@H]2[C@](C)(Br)[C@@H](Nc3ncccn3)O[C@@H]3O[C@@]4(C)CC[C@@H]1[C@]32OO4", "values": [{"measurement": "IC50", "setting": "Plasmodium falciparum [1]", "value": 5.56, "unit": "ng/mL"}, {"measurement": "IC50", "setting": "Plasmodium falciparum [2]", "value": 26, "unit": "ng/mL"}]}, {"smiles": "C[C@@H]1CC[C@H]2[C@](C)(Br)[C@@H](Nc3ccccc3)O[C@@H]3O[C@@]4(C)CC[C@@H]1[C@]32OO4", "values": [{"measurement": "IC50", "setting": "Plasmodium falciparum [1]", "value": 0.63, "unit": "ng/mL"}, {"measurement": "IC50", "setting": "Plasmodium falciparum [2]", "value": 3.42, "unit": "ng/mL"}]}, {"smiles": "C[C@@H]1CC[C@H]2[C@@H](C)C(=O)O[C@@H]3O[C@@]4(C)CC[C@@H]1[C@]32OO4", "note": "[ARTEMISININ]", "values": [{"measurement": "IC50", "setting": "Plasmodium falciparum [2]", "value": 0.56, "unit": "ng/mL"}]}]}
